Our source for the Activity, inhibition in vivo and ED50 values is ChEMBL document CHEMBL1122665, “Synthesis of thyrotropin-releasing hormone analogues. 1. Complete dissociation of central nervous system effects from thyrotropin-releasing activity” (1984).

The nature of experiment [1]: Evaluated for hormonal (TSH) releasing activity in adult male albino rats after single intraperitoneal injection using radioimmunoassay. In kind it is functional. In short, it runs like this: (§1)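 Two-point assay in adult male albino rats: single ip injection at 1 and 10 μg. Blood drawn 15 min post-injection. Serum TSH measured by radioimmunoassay (NIAMDD rat TSH-RIA system). Relative potency expressed in percent, with synthetic TRH reference set at 100%.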

For experiment [2], the system named is Rattus norvegicus. Description: Inhibition of haloperidol catalepsy by less than 50% in a dose of 80 mg/kg, iv in adult male Wistar rats. Format: functional.
Experiment [3] relates to Rattus norvegicus. Briefly: Anticataleptic effect at effective dose after intravenous administration in adult male Wistar rats. In kind it is functional. In short, it runs like this:
(§2)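 Haloperidol catalepsy induced in adult male Wistar rats by 4 mg/kg ip. Analogues given iv at 5 to 80 mg/kg, 2 h after haloperidol. Read-out is inhibition of catalepsy, taken as a measure of dopaminergic stimulation. Synthetic TRH served as reference standard.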

For experiment [4], the system named is Rattus norvegicus. Briefly: Evaluated for hormonal (TSH) releasing activity in adult male albino rats after single intraperitoneal injection using radioimmunoassay; np-significant activity but not parallel TSH response to the lower and upper doses used. Format: functional, organism-based. In outline: as §1
Experiment [5] relates to Rattus norvegicus. Description: Evaluated for hormonal (TSH) releasing activity in adult male albino rats after single intraperitoneal injection using radioimmunoassay; np- significant activity but not parallel TSH response to the lower and upper doses used. In kind it is functional, organism-based. In short, it runs like this: as §1
In experiment [6] the test system is Rattus norvegicus. Description: Anticataleptic effect at effective dose after intravenous administration in adult male Wistar rats. Format: functional. In short, it runs like this:
as §2

Experiment [7] concerns Rattus norvegicus. Briefly: Evaluated for hormonal (TSH) releasing activity in adult male albino rats after single intraperitoneal injection using radioimmunoassay; np -significant but not parallel TSH response to the lower and upper doses used. In kind it is functional, organism-based. In outline: as §1
Setting [8] is: Rattus norvegicus, iv, read-out: ED50.

Non-standard residues stand in square brackets, D forms with d. Residues, ends and D or L forms follow the SMILES beside them. *: point of attachment. Cha = N[C@@H](CC1CCCCC1)C(=O)O; pGlu = O=C1CC[C@@H](C(=O)O)N1; Nle = CCCC[C@H](N)C(=O)O; Nva = CCC[C@H](N)C(=O)O; Abu = CC[C@H](N)C(=O)O; tBu = CC(C)(C)* A value given as a limit tells only on which side of the number the result lay.

Take `NC(=O)[C@@H]1CCCN1C(=O)[C@H](CC1CCCCC1)NC(=O)[C@@H]1CCC(=O)N1` ([pGlu]-[Cha]-Pro-NH2): the Activity in experiment [1] is reported as 45.6%. Besides, the inhibition in vivo (in general, the drop in the measured response relative to a control, in per cent) at 80 mg/kg in the experiment with Rattus norvegicus [2] came out at 20%. On to `CCCC[C@H](NC(=O)[C@@H]1CCC(=O)N1)C(=O)N1CCC[C@H]1C(N)=O` ([pGlu]-[Nle]-Pro-NH2), for which, in experiment [1], the Activity was found to be 3.8%. In addition, the ED50 (as a rule, the dose at which the effect has come halfway, by size or by number of responders) with Rattus norvegicus [3] (setting [8]) is 16.8 mg/kg.

In experiment [1], `CC[C@H](C)[C@H](NC(=O)[C@@H]1CCC(=O)N1)C(=O)N1CCC[C@H]1C(N)=O` ([pGlu]-Ile-Pro-NH2) registered an Activity of 0.2%. The compound also gave an inhibition in vivo at 80 mg/kg in the experiment with Rattus norvegicus [2] of 10%. In the case of `CCC[C@H](NC(=O)[C@@H]1CCC(=O)N1)C(=O)N1CCC[C@H]1C(N)=O` ([pGlu]-[Nva]-Pro-NH2), the Activity in experiment [1] amounted to 0%. For the same compound, the ED50 in the experiment on Rattus norvegicus [3] (setting [8]) was found to be 11.4 mg/kg.

As to `CC(C)[C@H](NC(=O)[C@@H]1CCC(=O)N1)C(=O)N1CCC[C@H]1C(N)=O` ([pGlu]-Val-Pro-NH2), the Activity in experiment [1] was 3.1%. Moreover, in the experiment with Rattus norvegicus [3] (setting [8]), the ED50 was > 80 mg/kg. Taken in the same sequence, the figures for `CC[C@H](NC(=O)[C@@H]1CCC(=O)N1)C(=O)N1CCC[C@H]1C(N)=O` ([pGlu]-[Abu]-Pro-NH2) were 0% and ≥ 80 mg/kg. On the same counts, the results for `CC(C)C[C@@H](NC(=O)[C@@H]1CCC(=O)N1)C(=O)N1CCC[C@H]1C(N)=O` are 0% and > 80 mg/kg. In the experiment with Rattus norvegicus [2], `NC(=O)[C@@H]1CCCN1C(=O)[C@H](Cc1ccccc1)NC(=O)[C@@H]1CCC(=O)N1` ([pGlu]-Phe-Pro-NH2) yielded an inhibition in vivo at 80 mg/kg of 40%. Take `CC(C)C[C@H](NC(=O)[C@@H]1CCC(=O)N1)C(=O)N1CCC[C@@H]1C(N)=O`: in experiment [1], the Activity worked out at 0%. The 50% effective dose (ED50) in the experiment with Rattus norvegicus [3] (setting [8]) was > 80 mg/kg. `CC(C)C[C@@H](NC(=O)[C@H]1CCC(=O)N1)C(=O)N1CCCC1`: the Activity entry with Rattus norvegicus [4] is on record as “Significant but not parallel”. In addition, the inhibition in vivo at 80 mg/kg in the experiment with Rattus norvegicus [2] was 20%. On to `NC(=O)[C@@H]1CCCN1C(=O)[C@@H]1CCCN1C(=O)[C@H]1CCC(=O)N1`, for which the Activity result with Rattus norvegicus [5] is given as “Significant but not parallel”.

Turning to `CC(C)(C)OC[C@H](NC(=O)[C@@H]1CCC(=O)N1)C(=O)N1CCC[C@H]1C(N)=O` ([pGlu]-Ser(tBu)-Pro-NH2), the Activity in experiment [1] is given as 0.2%. Moreover, the inhibition in vivo at 80 mg/kg in the experiment with Rattus norvegicus [2] was 0%. Compound `NC(=O)[C@@H]1CCCN1C(=O)[C@H](Cc1c[nH]cn1)NC(=O)[C@@H]1CCC(=O)N1` [PROTIRELIN] displayed an Activity in experiment [1] of 100%. This compound also gave an ED50 in the experiment on Rattus norvegicus [6] of 113 mg/kg. Moreover, the inhibition in vivo at 80 mg/kg in the experiment with Rattus norvegicus [2] was 40%. As for `NC(=O)[C@@H]1CCCN1C(=O)[C@@H]1CCCN1C(=O)[C@@H]1CCC(=O)N1`, the ED50 in the experiment on Rattus norvegicus [3] (setting [8]) came to 80 mg/kg. `CC(C)C[C@H](NC(=O)[C@@H]1CCC(=O)N1)C(=O)N1CCC[C@H]1C(N)=O` [listing 1 of 2 here] returned an Activity in experiment [1] of 2.7%. This compound also had an ED50 in the experiment with Rattus norvegicus [3] of 40 mg/kg. On to `CC(C)C[C@@H](NC(=O)[C@H]1CCC(=O)N1)C(=O)N1CCC[C@@H]1C(=O)O`, for which, in experiment [1], the Activity is 0.1%. In the experiment with Rattus norvegicus [2], this compound returned an inhibition in vivo at 80 mg/kg of 0%.

Take `C[C@H](NC(=O)[C@@H]1CCC(=O)N1)C(=O)N1CCC[C@H]1C(N)=O` ([pGlu]-Ala-Pro-NH2): the Activity in experiment [1] is given as 0%. This compound gave an inhibition in vivo at 80 mg/kg with Rattus norvegicus [2] of 0%. As to `CC(C)C[C@@H](NC(=O)[C@H]1CCC(=O)N1)C(=O)N1CCC[C@@H]1C(=O)NCCN(C)C`, the Activity in experiment [1] turned out to be 0%. Also, testing at 80 mg/kg with Rattus norvegicus [2] gave an inhibition in vivo of 10%. Taken in the same sequence, the figures for `NC(=O)[C@@H]1CCCN1C(=O)CNC(=O)[C@@H]1CCC(=O)N1` ([pGlu]-Gly-Pro-NH2) were 0% and 10%. On the same counts, the results for `COC(=O)[C@H]1CCCN1C(=O)[C@@H](CC(C)C)NC(=O)[C@H]1CCC(=O)N1` are 0% and 0%. On to `CCNC(=O)[C@H]1CCCN1C(=O)[C@@H](CC(C)C)NC(=O)[C@H]1CCC(=O)N1`, for which the Activity in experiment [1] stood at 0%. Also, in the experiment with Rattus norvegicus [3] (setting [8]), the ED50 amounted to 56.6 mg/kg. Compound `CSCC[C@H](NC(=O)[C@@H]1CCC(=O)N1)C(=O)N1CCC[C@H]1C(N)=O` ([pGlu]-Met-Pro-NH2) showed an Activity in experiment [1] of 1%. The compound also showed an inhibition in vivo at 80 mg/kg in the experiment on Rattus norvegicus [2] of 40%. In experiment [1], `C[C@@H](O)[C@H](NC(=O)[C@@H]1CCC(=O)N1)C(=O)N1CCC[C@H]1C(N)=O` ([pGlu]-Thr-Pro-NH2) came in with an Activity of 25.7%. Besides, the median effective dose (ED50) in the experiment on Rattus norvegicus [3] (setting [8]) amounted to 80 mg/kg. With `CCCCCCCCCCNC(=O)[C@H]1CCCN1C(=O)[C@@H](CC(C)C)NC(=O)[C@H]1CCC(=O)N1`, the Activity in experiment [1] is given as 0%. Further, the inhibition in vivo at 80 mg/kg in the experiment with Rattus norvegicus [2] is 10%. Regarding `CCCCCCCC[C@H](NC(=O)[C@@H]1CCC(=O)N1)C(=O)N1CCC[C@H]1C(N)=O`, in the experiment with Rattus norvegicus [7], the Activity result is recorded as “Significant but not parallel”. This compound registered an inhibition in vivo at 80 mg/kg in the experiment on Rattus norvegicus [2] of 0%. In experiment [1], `CC(C)C[C@H](NC(=O)[C@@H]1CCC(=O)N1)C(=O)N1CCC[C@H]1C(N)=O` [listing 2 of 2 here] showed an Activity of 0%. Also, the ED50 with Rattus norvegicus [3] (setting [8]) is 70 mg/kg.
